Test results as given in ChEMBL document CHEMBL1150802, “Ampicillin-resistant non-beta-lactamase-producing Haemophilus influenzae in Spain: recent emergence of clonal isolates with increased resistance to cefotaxime and cefixime” (2007).
In brackets after ≈: the same amount, converted by molar mass.

How the values were obtained:
Type in all cases: functional
Haemophilus influenzae [1] = assay: Antibacterial activity against Haemophilus influenzae group IIc isolates with ftsI gene mutation by broth microdilution method
Outline: (§1)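 Clinical isolates were tested by broth microdilution in Haemophilus test medium following CLSI guidelines, with H. influenzae ATCC 49247 as the QC strain. β-Lactamase was detected by chromogenic nitrocefin test. ftsI was PCR-amplified and sequenced across nt 936–1640 (aa 327–540). Classes: BLNAS (no mechanism), BLNAR (ftsI substitutions), BLPAR (β-lactamase only), BLPACR (both). Agents tested were amoxicillin, amoxicillin-clavulanate (2:1), cefaclor, cefuroxime, cefotaxime and cefixime.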

Haemophilus influenzae [2] = assay: Antibacterial activity against beta-lactamase nonproducing ampicillin susceptible Haemophilus influenzae isolate by broth microdilution method; outline: as §1
Haemophilus influenzae [3] = assay: Antibacterial activity against beta-lactamase nonproducing ampicillin susceptible Haemophilus influenzae isolate assessed as percent susceptible isolates by broth microdilution method
Outline: (§2)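 Broth microdilution in Haemophilus test medium per CLSI guidelines on clinical isolates, with H. influenzae ATCC 49247 as quality-control strain; β-lactamase production detected by nitrocefin chromogenic cephalosporin test; isolates classed by β-lactamase status and ftsI (PBP 3) sequencing of amino acids 327 to 540. Agents tested: amoxicillin, amoxicillin-clavulanic acid (2:1), cefaclor, cefuroxime, cefotaxime, cefixime.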

Haemophilus influenzae [4] = assay: Antibacterial activity against Haemophilus influenzae group IIb isolates with ftsI gene mutation by broth microdilution method; outline: as §1
Haemophilus influenzae [5] = assay: Antibacterial activity against beta-lactamase nonproducing ampicillin susceptible Haemophilus influenzae isolate assessed as percent resistant isolates by broth microdilution method; outline: as §1
Haemophilus influenzae [6] = assay: Antibacterial activity against beta-lactamase producing amoxicillin-clavulanic acid-resistant Haemophilus influenzae isolate by broth microdilution method; outline: as §1
Haemophilus influenzae [7] = assay: Antibacterial activity against Haemophilus influenzae group III-like isolates with ftsI gene mutation by broth microdilution method; outline: as §1
Haemophilus influenzae [8] = assay: Antibacterial activity against beta-lactamase positive ampicillin resistant Haemophilus influenzae isolate assessed as percent resistant isolates by broth microdilution method; outline: as §1
Haemophilus influenzae [9] = assay: Antibacterial activity against beta-lactamase nonproducing ampicillin resistant Haemophilus influenzae isolate by broth microdilution method; outline: as §1
Haemophilus influenzae [10] = assay: Antibacterial activity against Haemophilus influenzae group IIa isolates with ftsI gene mutation by broth microdilution method; outline: as §1
Haemophilus influenzae [11] = assay: Antibacterial activity against Haemophilus influenzae group IId isolates with ftsI gene mutation by broth microdilution method; outline: as §1
Haemophilus influenzae [12] = assay: Antibacterial activity against beta-lactamase nonproducing ampicillin resistant Haemophilus influenzae isolate assessed as percent resistant isolates by broth microdilution method; outline: as §1
Haemophilus influenzae [13] = assay: Antibacterial activity against beta-lactamase producing amoxicillin-clavulanic acid-resistant Haemophilus influenzae isolate assessed as percent resistant isolates by broth microdilution method; outline: as §1
Haemophilus influenzae [14] = assay: Antibacterial activity against beta-lactamase nonproducing ampicillin resistant Haemophilus influenzae isolate assessed as percent susceptible isolates by broth microdilution method; outline: as §1
Haemophilus influenzae [15] = assay: Antibacterial activity against beta-lactamase positive ampicillin resistant Haemophilus influenzae isolate by broth microdilution method; outline: as §1
Haemophilus influenzae [16] = assay: Antibacterial activity against beta-lactamase producing amoxicillin-clavulanic acid-resistant Haemophilus influenzae isolate assessed as percent susceptible isolates by broth microdilution method; outline: as §2
Haemophilus influenzae [17] = assay: Antibacterial activity against Haemophilus influenzae group I isolates with ftsI gene mutation by broth microdilution method; outline: as §1

| Compound | MIC50 (Haemophilus influenzae [1]) [µg/mL] | MIC90 (Haemophilus influenzae [1]) [µg/mL] | MIC50 (Haemophilus influenzae [2]) [µg/mL] | MIC90 (Haemophilus influenzae [2]) [µg/mL] | Activity (Haemophilus influenzae [3]) [%] | MIC50 (Haemophilus influenzae [4]) [µg/mL] | MIC90 (Haemophilus influenzae [4]) [µg/mL] | Activity (Haemophilus influenzae [5]) [%] | MIC50 (Haemophilus influenzae [6]) [µg/mL] | MIC90 (Haemophilus influenzae [6]) [µg/mL] | MIC50 (Haemophilus influenzae [7]) [µg/mL] | MIC90 (Haemophilus influenzae [7]) [µg/mL] | Activity (Haemophilus influenzae [8]) [%] | MIC50 (Haemophilus influenzae [9]) [µg/mL] | MIC90 (Haemophilus influenzae [9]) [µg/mL] | MIC50 (Haemophilus influenzae [10]) [µg/mL] | MIC90 (Haemophilus influenzae [10]) [µg/mL] | MIC50 (Haemophilus influenzae [11]) [µg/mL] | MIC90 (Haemophilus influenzae [11]) [µg/mL] | Activity (Haemophilus influenzae [12]) [%] | other results |
| --- | --- | --- | --- | --- | --- | --- | --- | --- | --- | --- | --- | --- | --- | --- | --- | --- | --- | --- | --- | --- | --- |
| C=CC1=C(C(=O)O)N2C(=O)[C@@H](NC(=O)/C(=N\OCC(=O)O)c3csc(N)n3)[C@H]2SC1 [CEFIXIME] | 0.06 (≈ 0.132 µM) | 0.12 (≈ 0.265 µM) | 0.06 (≈ 0.132 µM) | 0.06 (≈ 0.132 µM) | 100 | 0.06 (≈ 0.132 µM) | 0.12 (≈ 0.265 µM) | 0 | 0.06 | 0.12 | 1 (≈ 2.21 µM) | 4 (≈ 8.82 µM) | 0 | 0.06 (≈ 0.132 µM) | 0.25 (≈ 0.551 µM) | 0.06 (≈ 0.132 µM) | 0.25 (≈ 0.551 µM) | 0.06 (≈ 0.132 µM) | 0.12 (≈ 0.265 µM) | 1 | Activity (Haemophilus influenzae [13]): 0%; Activity (Haemophilus influenzae [14]): 99%; MIC50 (Haemophilus influenzae [15]): ≤ 0.01 µg/mL; MIC90 (Haemophilus influenzae [15]): 0.06 µg/mL (≈ 0.132 µM); Activity (Haemophilus influenzae [16]): 100%; MIC (Haemophilus influenzae [17]): 0.06 µg/mL (≈ 0.132 µM); MIC50 (Haemophilus influenzae [17]): 0.06 µg/mL (≈ 0.132 µM); MIC90 (Haemophilus influenzae [17]): 0.12 µg/mL (≈ 0.265 µM) |
| CO/N=C(\C(=O)N[C@@H]1C(=O)N2C(C(=O)O)=C(COC(C)=O)CS[C@H]12)c1csc(N)n1 [CEFOTAXIME] | 0.06 (≈ 0.132 µM) | 0.12 (≈ 0.263 µM) | ≤ 0.01 | 0.06 (≈ 0.132 µM) | 100 | 0.06 (≈ 0.132 µM) | 0.12 (≈ 0.263 µM) | 0 | 0.03 | 0.06 | 0.5 (≈ 1.1 µM) | 4 (≈ 8.78 µM) | 0 | 0.06 (≈ 0.132 µM) | 0.25 (≈ 0.549 µM) | 0.06 (≈ 0.132 µM) | 0.25 (≈ 0.549 µM) | 0.03 (≈ 0.0659 µM) | 0.12 (≈ 0.263 µM) | 1 | MIC (Haemophilus influenzae [2]): ≤ 0.01 µg/mL; Activity (Haemophilus influenzae [13]): 0%; Activity (Haemophilus influenzae [14]): 99%; MIC90 (Haemophilus influenzae [15]): 0.06 µg/mL (≈ 0.132 µM); Activity (Haemophilus influenzae [16]): 100%; MIC50 (Haemophilus influenzae [17]): 0.03 µg/mL (≈ 0.0659 µM); MIC90 (Haemophilus influenzae [17]): 0.12 µg/mL (≈ 0.263 µM) |
| CO/N=C(\C(=O)N[C@@H]1C(=O)N2C(C(=O)O)=C(COC(N)=O)CS[C@H]12)c1ccco1 [CEFUROXIME] | 2 (≈ 4.71 µM) | 2 (≈ 4.71 µM) | 0.5 (≈ 1.18 µM) | 1 (≈ 2.36 µM) | 100 | 2 (≈ 4.71 µM) | 2 (≈ 4.71 µM) | 0 | 1 | 2 | 4 (≈ 9.43 µM) | 8 (≈ 18.9 µM) | 0 | 2 (≈ 4.71 µM) | 4 (≈ 9.43 µM) | 2 (≈ 4.71 µM) | 4 (≈ 9.43 µM) | 0.5 (≈ 1.18 µM) | 4 (≈ 9.43 µM) | 2 | MIC (Haemophilus influenzae [11]): 0.5 µg/mL (≈ 1.18 µM); Activity (Haemophilus influenzae [13]): 0%; Activity (Haemophilus influenzae [14]): 98%; MIC50 (Haemophilus influenzae [15]): 1 µg/mL (≈ 2.36 µM); MIC90 (Haemophilus influenzae [15]): 1 µg/mL (≈ 2.36 µM); Activity (Haemophilus influenzae [16]): 100%; MIC (Haemophilus influenzae [17]): 0.5 µg/mL (≈ 1.18 µM); MIC50 (Haemophilus influenzae [17]): 0.5 µg/mL (≈ 1.18 µM); MIC90 (Haemophilus influenzae [17]): 2 µg/mL (≈ 4.71 µM) |
